In assay [1] the target is T1, Class 1 histone deacetylase (Homo sapiens, UniProt Q13547+O15379+Q92769+Q9BY41). The experiment in a line: Inhibition of HDAC class 1 in human HT-29 cells using Boc-Lys-Ac as substrate incubated for 3 hrs by microplate reader assay. It counts as cell-based.
Assay [2] has as its target T2, Polyamine deacetylase HDAC10 (Homo sapiens, UniProt Q969S8).
T2 sequence (Q969S8 whole entry): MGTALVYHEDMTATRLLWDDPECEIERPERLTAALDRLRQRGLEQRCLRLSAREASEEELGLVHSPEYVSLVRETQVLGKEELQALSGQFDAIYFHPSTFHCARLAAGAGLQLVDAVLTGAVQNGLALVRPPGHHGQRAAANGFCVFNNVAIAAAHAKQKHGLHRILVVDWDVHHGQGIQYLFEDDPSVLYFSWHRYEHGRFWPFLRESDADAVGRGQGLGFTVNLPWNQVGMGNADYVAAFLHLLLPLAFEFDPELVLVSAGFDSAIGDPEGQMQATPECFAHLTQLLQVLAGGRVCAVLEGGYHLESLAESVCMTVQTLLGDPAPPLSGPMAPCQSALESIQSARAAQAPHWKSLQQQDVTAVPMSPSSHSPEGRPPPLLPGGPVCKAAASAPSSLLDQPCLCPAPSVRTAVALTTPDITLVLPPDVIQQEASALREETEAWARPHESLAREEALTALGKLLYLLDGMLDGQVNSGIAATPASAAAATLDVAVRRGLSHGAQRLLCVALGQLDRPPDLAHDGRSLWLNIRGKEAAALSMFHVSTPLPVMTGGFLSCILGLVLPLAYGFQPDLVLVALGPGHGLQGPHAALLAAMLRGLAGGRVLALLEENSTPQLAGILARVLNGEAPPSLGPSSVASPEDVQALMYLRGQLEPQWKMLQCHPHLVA
The experiment in a line: Inhibition of recombinant human HDAC10 using fluorogenic substrate by fluorescence microplate reader assay. Summed up: (§1)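 Recombinant human HDAC isoforms were tested at 9 inhibitor dilutions in commercial fluorogenic enzyme kits, per the manufacturer's protocol. For class IIa enzymes, deacetylation of a TFA-lysine substrate lets trypsin release a fluorophore, read on a microplate reader. IC50 came from a nonlinear fit of % HDAC activity inhibition against compound concentration.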

Assay [3] addresses T1, Class 1 histone deacetylase. Nature of the assay: Inhibition of HDAC class 1 in human HT-29 cells using […] as fluorogenic substrate by fluorescence microplate reader assay. It counts as cell-based. Summed up:
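HT-29 cells were plated at 200,000 cells/well in RPMI without phenol red with 0.1% FBS, with 100 µM Boc-Lys-TFA for class IIa or 200 µM Boc-Lys-Ac for class I/IIb. Compounds ran as an 11-point curve (5% final DMSO), with 5 µM trichostatin A as the positive control. Incubation was 3 h at 37 °C, then trypsin developer with Tween 80 for 1 h to lyse cells and release fluorophore.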

Assay [4] in a line: Inhibition of HDAC class 2a in human L3.6pl cells using TFA-lysine as fluorogenic substrate by fluorescence microplate reader assay. Type of assay: cell-based.
Another assay addresses Histone deacetylase 5 (Homo sapiens, UniProt Q9UQL6). Nature of the assay: Inhibition of recombinant human HDAC5 using fluorogenic substrate by fluorescence microplate reader assay. Summed up:
as §1

Assay [5] in a line: Inhibition of HDAC class 2b in human L3.6pl cells using TFA-lysine as fluorogenic substrate by fluorescence microplate reader assay. It counts as cell-based.
A short description of assay [6]: Inhibition of HDAC class 2a in human THP-1 cells using TFA-lysine as fluorogenic substrate by fluorescence microplate reader assay. It counts as cell-based.
Assay [7] can be described thus: Inhibition of HDAC class 2a in human PANC-1 cells using TFA-lysine as fluorogenic substrate by fluorescence microplate reader assay. It counts as cell-based.
Assay [8] can be described thus: Inhibition of HDAC class 2b in human HT-29 cells using Boc-Lys-Ac as substrate incubated for 3 hrs by microplate reader assay. Type of assay: cell-based. The settings on record: HT-29, 3 h.
In the next assay the target is T3, Histone deacetylase 8 (Homo sapiens, UniProt Q9BY41).
T3 sequence (Q9BY41 whole entry): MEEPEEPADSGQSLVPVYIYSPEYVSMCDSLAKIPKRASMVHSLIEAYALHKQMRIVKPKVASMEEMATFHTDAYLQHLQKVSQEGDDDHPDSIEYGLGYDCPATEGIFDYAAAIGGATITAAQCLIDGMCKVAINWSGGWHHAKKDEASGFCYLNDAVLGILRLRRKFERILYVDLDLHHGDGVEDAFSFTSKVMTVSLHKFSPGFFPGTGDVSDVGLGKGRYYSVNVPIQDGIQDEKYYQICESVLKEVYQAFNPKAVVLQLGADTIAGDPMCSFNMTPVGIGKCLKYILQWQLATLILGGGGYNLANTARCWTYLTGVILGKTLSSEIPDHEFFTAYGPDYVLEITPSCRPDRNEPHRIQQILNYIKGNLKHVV
The experiment in a line: Inhibition of recombinant human HDAC8 using fluorogenic substrate by fluorescence microplate reader assay. The method in brief: as §1

SMILES strings stand for the structures.

Chain of Histone deacetylase 5 (Q9UQL6 whole entry): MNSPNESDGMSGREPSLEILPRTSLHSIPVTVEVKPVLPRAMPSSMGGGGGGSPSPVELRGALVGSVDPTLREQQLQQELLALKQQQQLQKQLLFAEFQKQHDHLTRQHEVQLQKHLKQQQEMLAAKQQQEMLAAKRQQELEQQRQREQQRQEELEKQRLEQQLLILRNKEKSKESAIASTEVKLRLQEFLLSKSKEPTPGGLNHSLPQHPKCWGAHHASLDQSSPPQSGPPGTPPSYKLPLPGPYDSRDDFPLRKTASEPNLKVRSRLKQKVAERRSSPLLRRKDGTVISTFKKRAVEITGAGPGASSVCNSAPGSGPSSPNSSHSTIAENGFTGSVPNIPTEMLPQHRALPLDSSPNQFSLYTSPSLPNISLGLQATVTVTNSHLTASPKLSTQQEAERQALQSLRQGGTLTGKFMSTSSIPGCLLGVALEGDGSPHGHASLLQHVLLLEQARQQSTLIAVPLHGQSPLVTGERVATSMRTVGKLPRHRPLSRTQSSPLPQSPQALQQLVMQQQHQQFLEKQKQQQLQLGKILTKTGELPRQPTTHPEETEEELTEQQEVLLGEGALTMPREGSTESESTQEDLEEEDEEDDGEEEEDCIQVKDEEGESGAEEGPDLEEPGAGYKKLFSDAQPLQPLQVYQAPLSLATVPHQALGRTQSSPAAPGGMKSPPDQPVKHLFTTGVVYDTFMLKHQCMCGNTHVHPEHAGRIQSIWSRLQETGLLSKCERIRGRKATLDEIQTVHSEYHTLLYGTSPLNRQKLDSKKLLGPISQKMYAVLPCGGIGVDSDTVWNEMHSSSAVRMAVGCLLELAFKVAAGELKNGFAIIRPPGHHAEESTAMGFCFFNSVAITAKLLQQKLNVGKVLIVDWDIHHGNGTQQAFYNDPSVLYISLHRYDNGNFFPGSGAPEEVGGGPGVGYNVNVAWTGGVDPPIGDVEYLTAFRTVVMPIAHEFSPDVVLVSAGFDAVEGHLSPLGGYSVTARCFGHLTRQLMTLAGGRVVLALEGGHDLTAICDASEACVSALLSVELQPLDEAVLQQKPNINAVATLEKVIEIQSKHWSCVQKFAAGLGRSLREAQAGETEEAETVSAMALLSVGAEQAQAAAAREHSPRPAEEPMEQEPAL

On to `CC(C)(CNC(=O)c1cccc(-c2noc(C(F)(F)F)n2)c1)c1coc(-c2ccccc2)n1`, for which the IC50 was above 50000 nM in assay [1]; above 5000 nM in assay [2]; above 5000 nM in [3]; 893 nM in assay [4]; 148 nM on Histone deacetylase 5; above 5000 nM in assay [5]. Further, the IC50 in assay [6] was 887 nM; in [7], 888 nM; in [8], above 50000 nM; at Histone deacetylase 8, above 5000 nM.

What is called IC50 is the midpoint of a concentration-inhibition curve.

The record behind these values is ChEMBL document CHEMBL5154665, “Design, synthesis, biochemical evaluation, radiolabeling and in vivo imaging with high affinity class-IIa histone deacetylase inhibitor for molecular imaging and targeted therapy” (Eur J Med Chem, 2022).
